For 20 compounds, IC50, Activity and Ki results are on record in ChEMBL document CHEMBL5032538, “Studies on the Importance of the 7α-, and 12α- hydroxyl groups of N-Aryl-3α,7α,12α-trihydroxy-5β-cholan-24-amides on their Antigermination Activity Against a Hypervirulent Strain of Clostridioides (Clostridium) difficile” (Bioorg Med Chem, 2021).

As a reminder, the IC50 is the concentration that inhibits the measured activity by half. For orientation: Ki means the dissociation constant of the complex between target and ligand, obtained from inhibition or displacement.

The first experiment relates to Clostridioides difficile. Briefly: Inhibition of Taurocholate-induced spore germination in Clostridioides difficile R20291 in the presence of glycine measured every minute for 2 hrs. Type of experiment: functional. Summed up:
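HistoDenz-purified spores were heat-activated at 68°C for 30 min and set to OD580 1.0 in 100 mM sodium phosphate pH 6.0 with 5 mg/ml bicarbonate. They were incubated with varied analog concentrations plus 6 mM taurocholate and 12 mM glycine. OD580 was read each minute for 2 h and normalized to t0. IC50 came from extent of germination plotted against log concentration.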
On to `COc1ccccc1NC(=O)CC[C@@H](C)[C@H]1CC[C@H]2[C@@H]3CC[C@@H]4C[C@H](O)CC[C@]4(C)[C@H]3C[C@H](O)[C@]12C`, for which the IC50 came to 2.4 µM.

`C[C@H](CCC(=O)Nc1ccccc1)[C@H]1CC[C@H]2[C@@H]3CC[C@@H]4C[C@H](O)CC[C@]4(C)[C@H]3C[C@H](O)[C@]12C`: the IC50 is 1.3 µM. On the same count and under the same terms, the same measure for `C[C@H](CCC(=O)Nc1ccccc1)[C@H]1CC[C@H]2[C@@H]3[C@H](O)C[C@@H]4C[C@H](O)CC[C@]4(C)[C@H]3CC[C@]12C`: 4 µM; for `COc1ccccc1NC(=O)CC[C@@H](C)[C@H]1CC[C@H]2[C@@H]3[C@H](O)C[C@@H]4C[C@H](O)CC[C@]4(C)[C@H]3CC[C@]12C`: 6 µM.

In another experiment the test system is Clostridioides difficile. Kind of experiment: Inhibition of Taurocholate-induced spore germination in Clostridioides difficile R20291 assessed as remaining germination activity at 125 uM in the presence of glycine measured every minute for 2 hrs relative to control. Format: functional. Summed up: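 Spores purified on a HistoDenz gradient, heat-activated at 68°C for 30 min, washed, then diluted to OD580 1.0 in 100 mM sodium phosphate pH 6.0 with 5 mg/ml sodium bicarbonate. Compound at 125 μM final, in triplicate, with 6 mM taurocholate and 12 mM glycine. OD580 read every minute for 2 h and normalized to time zero. Percent germination given with standard deviation.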
As for `C[C@H](CCC(=O)Nc1cccc(F)c1)[C@H]1CC[C@H]2[C@@H]3[C@H](O)C[C@@H]4C[C@H](O)CC[C@]4(C)[C@H]3CC[C@]12C`, the Activity worked out at 100%. On the same count and under the same terms, to `C[C@H](CCC(=O)Nc1cccc(F)c1)[C@H]1CC[C@H]2[C@@H]3CC[C@@H]4C[C@H](O)CC[C@]4(C)[C@H]3C[C@H](O)[C@]12C` belongs 59%; to `Cc1ccc(F)cc1NC(=O)CC[C@@H](C)[C@H]1CC[C@H]2[C@@H]3[C@@H](O)C[C@@H]4C[C@H](O)CC[C@]4(C)[C@H]3CC[C@]12C`, 100%; to `Cc1ccc(F)cc1NC(=O)CC[C@@H](C)[C@H]1CC[C@H]2[C@@H]3CC[C@@H]4C[C@H](O)CC[C@]4(C)[C@H]3C[C@H](O)[C@]12C`, 65%. The same measure, in the same setting: to `C[C@H](CCC(=O)Nc1ccccc1)[C@H]1CC[C@H]2[C@@H]3[C@@H](O)C[C@@H]4C[C@H](O)CC[C@]4(C)[C@H]3CC[C@]12C` belongs 57%. As to `COc1ccccc1NC(=O)CC[C@@H](C)[C@H]1CC[C@H]2[C@@H]3CC[C@@H]4C[C@H](O)CC[C@]4(C)[C@H]3CC[C@]12C`, the Activity came out at 100%. Turning to `C[C@H](CCC(=O)Nc1cccc(F)c1)[C@H]1CC[C@H]2[C@@H]3CC[C@@H]4C[C@H](O)CC[C@]4(C)[C@H]3CC[C@]12C`, the Activity came to 100%.

As to `Cc1ccc(F)cc1NC(=O)CC[C@@H](C)[C@H]1CC[C@H]2[C@@H]3CC[C@@H]4C[C@H](O)CC[C@]4(C)[C@H]3CC[C@]12C`, the Activity worked out at 100%. Still for that read-out and setting: to `COc1ccccc1NC(=O)CC[C@@H](C)[C@H]1CC[C@H]2[C@@H]3CC[C@@H]4C[C@H](O)CC[C@]4(C)[C@H]3C[C@H](O)[C@]12C` belongs 0.4%; to `C[C@H](CCC(=O)Nc1cccc(F)c1)[C@H]1CC[C@H]2[C@@H]3[C@@H](O)C[C@@H]4C[C@H](O)CC[C@]4(C)[C@H]3CC[C@]12C`, 100%; to `COc1ccccc1NC(=O)CC[C@@H](C)[C@H]1CC[C@H]2[C@@H]3[C@@H](O)C[C@@H]4C[C@H](O)CC[C@]4(C)[C@H]3CC[C@]12C`, 100%.

For the compound `Cc1ccc(F)cc1NC(=O)CC[C@@H](C)[C@H]1CC[C@H]2[C@@H]3[C@H](O)C[C@@H]4C[C@H](O)CC[C@]4(C)[C@H]3CC[C@]12C`, the Activity is reported as 66%. Still for that read-out and setting: the same measure for `C[C@H](CCC(=O)Nc1ccccc1)[C@H]1CC[C@H]2[C@@H]3CC[C@@H]4C[C@H](O)CC[C@]4(C)[C@H]3C[C@H](O)[C@]12C`: 3%; for `C[C@H](CCC(=O)Nc1ccccc1)[C@H]1CC[C@H]2[C@@H]3[C@H](O)C[C@@H]4C[C@H](O)CC[C@]4(C)[C@H]3CC[C@]12C`: 14%. On the same count and under the same terms, the same measure for `C[C@H](CCC(=O)Nc1ccccc1)[C@H]1CC[C@H]2[C@@H]3CC[C@@H]4C[C@H](O)CC[C@]4(C)[C@H]3CC[C@]12C`: 100%.

In the case of `COc1ccccc1NC(=O)CC[C@@H](C)[C@H]1CC[C@H]2[C@@H]3[C@H](O)C[C@@H]4C[C@H](O)CC[C@]4(C)[C@H]3CC[C@]12C`, the Activity amounted to 31%.

Another experiment concerns the target Clostridioides difficile. Kind of experiment: Inhibition of Taurocholate-induced spore germination in Clostridioides difficile UK1 at […] by spectrophotometric method. Format: functional.
`C[C@H](CCC(=O)O)[C@H]1CC[C@H]2[C@@H]3[C@@H](O)C[C@@H]4C[C@H](O)CC[C@]4(C)[C@H]3CC[C@]12C` [URSODIOL] came in with a Ki of 213 µM.

Compound `C[C@H](CCC(=O)O)[C@H]1CC[C@H]2[C@@H]3[C@H](O)C[C@@H]4C[C@H](O)CC[C@]4(C)[C@H]3CC[C@]12C` [CHENODIOL] had a Ki of 378 µM. `C[C@H](CCC(=O)O)[C@H]1CC[C@H]2[C@@H]3CC[C@@H]4C[C@H](O)CC[C@]4(C)[C@H]3CC[C@]12C` [LITHOCHOLIC ACID]: the Ki came to 104 µM.

The target in the next experiment is Clostridioides difficile. Kind of experiment: Inhibition of Taurocholate-induced spore germination in Clostridioides difficile 630 in presence of glycine measured every minute for 90 mins. Type of experiment: functional.
In the case of `C[C@H](CCC(=O)Nc1cccc(S(=O)(=O)O)c1)[C@H]1CC[C@H]2[C@@H]3[C@H](O)C[C@@H]4C[C@H](O)CC[C@]4(C)[C@H]3C[C@H](O)[C@]12C`, the Ki was 50 µM.
